Measured values taken from ChEMBL document CHEMBL1932986, “Synthesis and in vitro antimycobacterial activity of compounds derived from (R)- and (S)-2-amino-1-butanol - The crucial role of the configuration” (Eur J Med Chem, 2012).
Converted amounts (≈) assume the structure as drawn. The source made the active and inactive calls. The calls are words filed in the database; no cut-off is given here.

Key:
Type in all cases: functional
[1] = system: Mycobacterium tuberculosis; test: Antimycobacterial activity against Mycobacterium tuberculosis H37Rv after 45 days
In short: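 Canetti proportion method. Compound in DMSO is added to Löwenstein–Jensen egg medium before coagulation (30 min, 85 °C), tested at three levels plus a lower one where needed. Tubes are inoculated with H37Rv at 10⁵ cells/ml and incubated 45 days at 37 °C. Colony counts versus drug-free control give percentage inhibition.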

[2] = system: Bacillus subtilis; test: Antibacterial activity against Bacillus subtilis ATCC 6633 at 50 mg/ml after 24 hrs by agar diffusion test; details: for zone of inhibition at 50000 µg/mL: ATCC 6633, 24 h, read-out: DIZ
In short: (§1)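 Agar diffusion: wells in agar filled with […] DMSO solution of compound at various concentrations; diameter of clear zone around application point measured. Bacteria grown 24 h at 37 °C on nutrient agar. Compounds first screened at 50 mg/ml; those active then tested at lower concentrations. Bracketed value = lowest concentration (mg/ml) giving zone >11 mm, reported only if activity retained at ≤1.25 mg/ml.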

[3] = system: Bacillus; test: Antibacterial activity against Bacillus idosus B 241 at 50 mg/ml after 24 hrs by agar diffusion test; details: for zone of inhibition at 50000 µg/mL: B 241, 24 h, read-out: DIZ; in short: as §1
[4] = system: Priestia megaterium; test: Antibacterial activity against Bacillus megaterium NRRL 1353895 at 50 mg/ml after 24 hrs by agar diffusion test; details: for zone of inhibition at 50000 µg/mL: NRRL 1353895, 24 h, read-out: DIZ; in short: as §1
[5] = system: Bacillus mycoides; test: Antibacterial activity against Bacillus mycoides DSMZ 274 at 50 mg/ml after 24 hrs by agar diffusion test; details: for zone of inhibition at 50000 µg/mL: DSMZ 274, 24 h, read-out: DIZ; in short: as §1
[6] = system: Bacillus cereus; test: Antibacterial activity against Bacillus cereus ATCC 11778 at 50 mg/ml after 24 hrs by agar diffusion test; details: for zone of inhibition at 50000 µg/mL: ATCC 11778, 24 h, read-out: DIZ; in short: as §1
[7] = system: Acinetobacter johnsonii; test: Antibacterial activity against Acinetobacter johnsonii ATCC 17909 at 50 mg/ml after 24 hrs by agar diffusion test; details: for zone of inhibition at 50000 µg/mL: ATCC 17909, 24 h, read-out: DIZ; in short: as §1
[8] = system: Staphylococcus aureus; test: Antibacterial activity against Staphylococcus aureus NRRL B 313 at 50 mg/ml after 24 hrs by agar diffusion test; details: for zone of inhibition at 50000 µg/mL: NRRL B 313, 24 h, read-out: DIZ
In short: (§2)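 Agar diffusion: bacteria grown 24 h at 37 °C on nutrient agar. Wells in the agar are filled with […] of compound solution in DMSO at various concentrations. The diameter of the clear zone around the application point is measured. Bracketed values give the lowest concentration (mg/ml) that produces a zone >11 mm. A first screen is run at 50 mg/ml.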

[9] = system: Micrococcus luteus; test: Antibacterial activity against Sarcina lutea ATCC 9341 at 50 mg/ml after 24 hrs by agar diffusion test; details: for zone of inhibition at 50000 µg/mL: ATCC 9341, 24 h, read-out: DIZ; in short: as §2
[10] = system: Micrococcus luteus; test: Antibacterial activity against Micrococcus luteus ATCC 9631 at 50 mg/ml after 24 hrs by agar diffusion test; details: for zone of inhibition at 50000 µg/mL: ATCC 9631, 24 h, read-out: DIZ; in short: as §1
[11] = system: Escherichia coli; test: Antibacterial activity against Escherichia coli ATCC 8739 at 50 mg/ml after 24 hrs by agar diffusion test; details: for zone of inhibition at 50000 µg/mL: ATCC 8739, 24 h, read-out: DIZ; in short: as §1
[12] = system: Candida tropicalis; test: Antifungal activity against Candida tropicalis ATCC 20336 at 50 mg/ml after 72 hrs by agar diffusion test; details: for zone of inhibition at 50000 µg/mL: ATCC 20336, 72 h, read-out: DIZ
In short: (§3)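 Agar diffusion: yeasts grown on yeast peptone dextrose agar and fungi on potato dextrose agar. Wells are filled with […] of compound solution in DMSO at various concentrations, and the clear-zone diameter is measured. Bracketed values give the lowest concentration (mg/ml) that produces a zone >11 mm. A first screen is run at 50 mg/ml.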

[13] = system: Saccharomyces cerevisiae; test: Antifungal activity against Saccharomyces cerevisiae ATCC 9763 at 50 mg/ml after 72 hrs by agar diffusion test; details: for zone of inhibition at 50000 µg/mL: ATCC 9763, 72 h, read-out: DIZ; in short: as §3
[14] = system: Penicillium chrysogenum; test: Antifungal activity against Penicillium chrysogenum CECT 2802 at 50 mg/ml after 72 hrs by agar diffusion test; details: for zone of inhibition at 50000 µg/mL: CECT 2802, 72 h, read-out: DIZ; in short: as §3
[15] = system: Mycobacterium tuberculosis; test: Ratio of ethambutol dihydrochloride MIC to compound MIC for Mycobacterium tuberculosis H37Rv

In the case of `CC[C@H](CO)N1C(=O)C=C(C)C1=O`, the MIC [1] is reported as 27.3 µM (≈ 5 µg/mL), the zone of inhibition at 50000 µg/mL [2] is reported as 21 mm and the zone of inhibition at 50000 µg/mL [3] is reported as 23 mm. It also gave a zone of inhibition at 50000 µg/mL [4] of 20 mm, a zone of inhibition at 50000 µg/mL [5] of 24 mm and a zone of inhibition at 50000 µg/mL [6] of 28 mm. The zone of inhibition at 50000 µg/mL [7] was 21 mm, the zone of inhibition at 50000 µg/mL [8] was 20 mm and the zone of inhibition at 50000 µg/mL [9] was 21 mm. The zone of inhibition at 50000 µg/mL [10] was 22 mm, the zone of inhibition at 50000 µg/mL [11] was 32 mm and the zone of inhibition at 50000 µg/mL [12] was 20 mm. The zone of inhibition at 50000 µg/mL [13] was 21 mm and the zone of inhibition at 50000 µg/mL [14] was 25 mm.

`CC[C@H](CO)Nc1cccc(Br)n1` was tested, and the MIC [1] was 20.4 µM (≈ 5 µg/mL), the zone of inhibition at 50000 µg/mL [2] was 13 mm and the zone of inhibition at 50000 µg/mL [3] was 17 mm. The zone of inhibition at 50000 µg/mL [4] was 15 mm, the zone of inhibition at 50000 µg/mL [5] was 13 mm and the zone of inhibition at 50000 µg/mL [6] was 19 mm. The zone of inhibition at 50000 µg/mL [7] was 14 mm, the zone of inhibition at 50000 µg/mL [8] was 14 mm and the zone of inhibition at 50000 µg/mL [9] was 17 mm. For the same compound, the zone of inhibition at 50000 µg/mL [10] was 18 mm, the zone of inhibition at 50000 µg/mL [11] was 17 mm and the zone of inhibition at 50000 µg/mL [12] was 25 mm. It also gave a zone of inhibition at 50000 µg/mL [13] of 10 mm and a zone of inhibition at 50000 µg/mL [14] of 17 mm.

With `CC[C@@H](CO)NC(=O)c1ccccc1O` the MIC [1] was greater than 23.9 µM and the Ratio [15] was 2.

For `CC[C@H](CO)NCc1ccncc1`, the MIC [1] was 27.7 µM (≈ 5 µg/mL), the “diameter of the inhibition zone (DIZ)” value [2] was “inactive” and the “diameter of the inhibition zone (DIZ)” value [3] was “inactive”. For the same compound, the “diameter of the inhibition zone (DIZ)” value [4] was “inactive”, the “diameter of the inhibition zone (DIZ)” value [5] was “inactive” and the “diameter of the inhibition zone (DIZ)” value [6] was “inactive”. The “diameter of the inhibition zone (DIZ)” value [7] was “inactive”, the “diameter of the inhibition zone (DIZ)” value [8] was “inactive” and the “diameter of the inhibition zone (DIZ)” value [9] was “inactive”. For the same compound, the “diameter of the inhibition zone (DIZ)” value [10] was “inactive”, the “diameter of the inhibition zone (DIZ)” value [11] was “inactive” and the “diameter of the inhibition zone (DIZ)” value [12] was “inactive”. The “diameter of the inhibition zone (DIZ)” value [13] was “inactive” and the “diameter of the inhibition zone (DIZ)” value [14] was “inactive”.

Work on `CCNC(=O)N[C@@H](CC)CO` yielded an MIC [1] greater than 24.4 µM and a Ratio [15] of 2.

In the case of `CC[C@H](CO)N(CC(=O)Nc1c(C)cccc1C)CC(=O)Nc1c(C)cccc1C`, the MIC [1] is reported as greater than 12.2 µM, the “diameter of the inhibition zone (DIZ)” value [2] is reported as “inactive” and the zone of inhibition at 50000 µg/mL [3] is reported as 10 mm. The “diameter of the inhibition zone (DIZ)” value [4] was “inactive”, the zone of inhibition at 50000 µg/mL [5] was 12 mm and the zone of inhibition at 50000 µg/mL [6] was 11 mm. For the same compound, the “diameter of the inhibition zone (DIZ)” value [7] was “inactive”, the zone of inhibition at 50000 µg/mL [8] was 15 mm and the “diameter of the inhibition zone (DIZ)” value [9] was “inactive”. For the same compound, the zone of inhibition at 50000 µg/mL [10] was 12 mm, the “diameter of the inhibition zone (DIZ)” value [11] was “inactive” and the “diameter of the inhibition zone (DIZ)” value [12] was “inactive”. For the same compound, the “diameter of the inhibition zone (DIZ)” value [13] was “inactive” and the “diameter of the inhibition zone (DIZ)” value [14] was “inactive”.

With `CC[C@H](CO)NCc1ccc(-n2ccnc2)cc1` the MIC [1] was 20.4 µM (≈ 5 µg/mL), the zone of inhibition at 50000 µg/mL [2] was 12 mm and the zone of inhibition at 50000 µg/mL [3] was 16 mm. The “diameter of the inhibition zone (DIZ)” value [4] was “inactive”, the zone of inhibition at 50000 µg/mL [5] was 18 mm and the zone of inhibition at 50000 µg/mL [6] was 13 mm. The zone of inhibition at 50000 µg/mL [7] was 18 mm, the zone of inhibition at 50000 µg/mL [8] was 16 mm and the zone of inhibition at 50000 µg/mL [9] was 18 mm. The zone of inhibition at 50000 µg/mL [10] was 16 mm, the “diameter of the inhibition zone (DIZ)” value [11] was “inactive” and the “diameter of the inhibition zone (DIZ)” value [12] was “inactive”. The “diameter of the inhibition zone (DIZ)” value [13] was “inactive” and the zone of inhibition at 50000 µg/mL [14] was 12 mm.

Compound `CC[C@H](CO)NC(=O)C(C)(C)C` has an MIC [1] of 28.9 µM (≈ 5 µg/mL), a zone of inhibition at 50000 µg/mL [2] of 15 mm and a zone of inhibition at 50000 µg/mL [3] of 11 mm. For the same compound, the “diameter of the inhibition zone (DIZ)” value [4] was “inactive”, the zone of inhibition at 50000 µg/mL [5] was 11 mm and the zone of inhibition at 50000 µg/mL [6] was 16 mm. For the same compound, the “diameter of the inhibition zone (DIZ)” value [7] was “inactive”, the zone of inhibition at 50000 µg/mL [8] was 15 mm and the “diameter of the inhibition zone (DIZ)” value [9] was “inactive”. For the same compound, the “diameter of the inhibition zone (DIZ)” value [10] was “inactive”, the “diameter of the inhibition zone (DIZ)” value [11] was “inactive” and the “diameter of the inhibition zone (DIZ)” value [12] was “inactive”. For the same compound, the “diameter of the inhibition zone (DIZ)” value [13] was “inactive” and the “diameter of the inhibition zone (DIZ)” value [14] was “inactive”.

With `CC[C@H](CO)NCc1ccc(CN[C@H](CC)CO)cc1` the MIC [1] was 17.8 µM (≈ 5 µg/mL), the zone of inhibition at 50000 µg/mL [2] was 10 mm and the “diameter of the inhibition zone (DIZ)” value [3] was “inactive”. For the same compound, the “diameter of the inhibition zone (DIZ)” value [4] was “inactive”, the “diameter of the inhibition zone (DIZ)” value [5] was “inactive” and the “diameter of the inhibition zone (DIZ)” value [6] was “inactive”. For the same compound, the “diameter of the inhibition zone (DIZ)” value [7] was “inactive”, the “diameter of the inhibition zone (DIZ)” value [8] was “inactive” and the “diameter of the inhibition zone (DIZ)” value [9] was “inactive”. The “diameter of the inhibition zone (DIZ)” value [10] was “inactive”, the “diameter of the inhibition zone (DIZ)” value [11] was “inactive” and the “diameter of the inhibition zone (DIZ)” value [12] was “inactive”. The “diameter of the inhibition zone (DIZ)” value [13] was “inactive” and the “diameter of the inhibition zone (DIZ)” value [14] was “inactive”.
